Experimental data from ChEMBL document CHEMBL1955834, “Disparate SAR data of griseofulvin analogues for the dermatophytes Trichophyton mentagrophytes, T. rubrum, and MDA-MB-231 cancer cells” (J Med Chem, 2012).
Activity calls are given as the source filed them. The rule behind the calls is not given here.

Legend:
[1] = tested on: MDA-MB-231; assay: Cytotoxicity against human MDA-MB-231 cells assessed as cell viability after 48 hrs by MTT assay; assay type: functional, cell-based; conditions: MDA-MB-231, 48 h
Procedure, shortened: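 MDA-MB-231 cells were grown in L-15 with 10% FCS at 37 °C and seeded at (2-3) × 10^4 per well. Exposure was 24 and/or 48 h, then MTT for at least 4 h, with absorbance read at 570/630 nm. Each condition had at least 3 replicates, reported as mean ± SD of a representative experiment repeated at least three times.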

[2] = tested on: Trichophyton mentagrophytes; assay: Antifungal activity against Trichophyton mentagrophytes IBT 2724 after 7 days by micro broth dilution method; assay type: functional, organism-based; conditions: IBT 2724, 168 h
Procedure, shortened: (§1)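 T. mentagrophytes IBT2724 was tested by broth microdilution using an 8-fold dilution series of 10 concentrations from 50 μM down to 0.4 μM, with 1% DMSO. The inoculum was prepared per CLSI M38-A2, adjusted to OD530 0.90–1.5 and diluted 50-fold in RPMI/MOPS at pH 7.00. Plates ran 7 days at 37 °C with an OD read-out. IC50 came from a variable-slope sigmoidal fit.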

[3] = tested on: V79; assay: Cytotoxicity against Chinese hamster V79 cells; assay type: functional, cell-based; conditions: Cricetulus griseus
[4] = tested on: Trichophyton rubrum; assay: Antifungal activity against Trichophyton rubrum IBT 29284 after 7 days by micro broth dilution method; assay type: functional, organism-based; conditions: IBT 29284, 168 h
Procedure, shortened: (§2)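 T. rubrum IBT29284 was tested by broth microdilution using a 4-fold dilution series of 10 concentrations from 50 μM down to 0.2 μM, with 1% DMSO. The inoculum followed CLSI M38-A2, set to OD530 0.90–1.5 and diluted 50-fold in RPMI/MOPS at pH 7.00. Incubation was 7 days at 37 °C, read by OD. IC50 came from a variable-slope sigmoidal fit.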

[5] = tested on: Trichophyton mentagrophytes; assay: Antifungal activity against Trichophyton mentagrophytes IBT 2724 at 50 uM after 7 days by micro broth dilution method; assay type: functional; procedure, shortened: as §1
[6] = tested on: MDA-MB-231; assay: Ratio of griseofulvin IC50 to compound IC50 for human MDA-MB-231 cells; assay type: functional
[7] = tested on: Trichophyton rubrum; assay: Antifungal activity against Trichophyton rubrum IBT 29284 at 50 uM after 7 days by micro broth dilution method; assay type: functional; procedure, shortened: as §2
[8] = Drug degradation in phosphate buffered saline at pH 7.4 assessed as compound hydrolysis after 48 hrs; assay type: physicochemical; conditions: read-out: Drug degradation
Procedure, shortened: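 Oximes were held in PBS at pH 7.4 for 48 h, and hydrolysis to the parent ketones was monitored.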

[9] = Cytotoxicity against human SCC114 cells by phenotype-based spindle multipolarity assay; assay type: functional, cell-based
[10] = tested on: HeLa; assay: Cytotoxicity against human HeLa cells; assay type: functional, cell-based

Structure (SMILES)	IC50 [2] [nM]	IC50 [4] [nM]	degraded at 48 h [8] [%]	IC50 [1] [µM]	IC50 [3] [µM]	inhibition [5]	Ratio IC50 [6]	inhibition [7]	IC50 [9] [µM]	IC50 [10] [µM]
COC(=O)C1=CC(=O)C=C(OC)[C@]12Oc1c(Cl)c(C)c(Cl)c(O)c1C2=O				9.9		inactive	2	inactive		
COc1cc(OC)c2c(c1Cl)O[C@]1(C2=O)C(OCc2ccc(COC3=CC(=O)C[C@@H](C)[C@]34Oc3c(Cl)c(OC)cc(OC)c3C4=O)cc2)=CC(=O)C[C@H]1C				8.5		inactive	2	inactive		
COC1=CC(=O)C[C@@H](C)[C@]12Oc1c(Cl)c(OC)cc(OC)c1C2=O [GRISEOFULVIN]	58	380		18	8				20	25

Now from value to compound, other results behind:

IC50 [2] [nM]	IC50 [4] [nM]	degraded at 48 h [8] [%]	Structure (SMILES)	IC50 [1] [µM]	IC50 [3] [µM]	inhibition [5]	Ratio IC50 [6]	inhibition [7]	IC50 [9] [µM]	IC50 [10] [µM]
50	620		CCCOC1=CC(=O)C[C@@H](C)[C@]12Oc1c(Cl)c(OC)cc(OC)c1C2=O	16	0.7					
300	7900	< 5	COc1cc(OC)c2c(c1Cl)O[C@]1(C2=O)C(OCc2ccccc2)=C/C(=N\O)C[C@H]1C	1.4						
190	1300	< 5	COC1=C/C(=N\O)C[C@@H](C)[C@]12Oc1c(Cl)c(OC)cc(OC)c1C2=O	12						
